Results as given in ChEMBL document CHEMBL4038341, “Optimization of Allosteric With-No-Lysine (WNK) Kinase Inhibitors and Efficacy in Rodent Hypertension Models” (J Med Chem, 2017).
Values after ≈ are worked out from the molar mass of the structure shown. One block for each compound: values may come before it. Active and inactive are the calls of the source. The rule behind the calls is not given here.

Key:
[1] = biological target: T1, Serine/threonine-protein kinase WNK1 (Homo sapiens, UniProt Q9H4A3); assay: Non-competitive inhibition of recombinant human N-terminal GST-tagged WNK1 (1 to 491 residues) expressed in baculovirus expression system using fluorescein-labeled OSR1 peptide as substrate measured every 3 mins from 90 to 250 mins in presence of varying concentration of ATP by Michaelis-Menten plot-based analysis
[2] = biological target: T1, Serine/threonine-protein kinase WNK1; assay: Allosteric inhibition of recombinant human N-terminal GST-tagged WNK1 catalytic domain (1 to 491 residues) expressed in baculovirus expression system using fluorescein-labeled OSR1 peptide as substrate after 3 hrs by mobility shift assay
[3] = biological target: T1, Serine/threonine-protein kinase WNK1; assay: Allosteric inhibition of recombinant human N-terminal GST-tagged WNK1 catalytic domain (1 to 491 residues) expressed in baculovirus expression system using fluorescein-labeled OSR1 peptide as substrate after 3 hrs by HTRF assay
[4] = Clearance in Sprague-Dawley rat at 0.5 mg/kg, iv measured up to 7 hrs post dose by HPLC analysis; format: ADME, organism-based; settings: in vivo
[5] = AUC in Sprague-Dawley rat at 1.5 mg/kg, po measured up to 7 hrs post dose by HPLC analysis; format: ADME, organism-based; design: time < 7 hr, dose 1.5 mg/kg, route oral; settings: in vivo
[6] = Cmax in Sprague-Dawley rat at 1.5 mg/kg, po measured up to 7 hrs post dose by HPLC analysis; format: ADME, organism-based; design: dose 1.5 mg/kg, route oral; settings: in vivo
[7] = Oral bioavailability in Sprague-Dawley rat at 1.5 mg/kg measured up to 7 hrs post dose by HPLC analysis; format: ADME, organism-based; settings: in vivo
Rattus norvegicus [8] = assay: Anti-hypertensive activity in […] rat assessed as induction of diuresis at 10 mg/kg, po administered as single dose on day 2,3 and 4 measured for 7 hrs post dose; format: functional, organism-based
How it was run: (§1)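 Spontaneously hypertensive rats got single ascending oral doses on successive days (vehicle, then 10, 30, then 100 mg kg−1). Urine was collected in metabolic cages over 7 h for volume and sodium and potassium excretion. n = 4 per group, mean ± SEM, one-way ANOVA with Bonferroni post-test versus vehicle.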

Rattus norvegicus [9] = assay: Anti-hypertensive activity in […] rat assessed as induction of natriuresis at 10 mg/kg, po administered as single dose on day 2,3 and 4 measured for 7 hrs post dose; format: functional, organism-based; how it was run: as §1
[10] = biological target: T1, Serine/threonine-protein kinase WNK1; assay: Allosteric inhibition of WNK1 (unknown origin) expressed in HEK293 cells co-expressing flag-OSR1 assessed as reduction in sorbitol-stimulated OSR1 phosphorylation preincubated with compound for 2.5 hrs followed co-administration with sorbitol measured after 1 hr by AlphaLISA assay; format: cell-based
[11] = Equilibrium solubility of compound at pH 6.8; format: physicochemical; settings: buffer
[12] = Half life in rat liver microsomes; format: ADME, microsome
[13] = Ratio of Cp in human WNK1 expressing transgenic FVB mouse at 30 mg/kg, po to IC50 for WNK1 (unknown origin) expressed in HEK293 cells
How it was run: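 Separate PK cohort of FVB mice overexpressing human WNK1, given a single oral dose of 30 mg kg−1 (n = 3); venous blood sampled over time for plasma concentration. Plasma level compared against the cellular IC50 from AlphaLISA readout of WNK-mediated phosphorylation of exogenous OSR1 in HEK293 cells.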

[14] = Plasma concentration in human WNK1 transgenic FVB mouse at 30 mg/kg, po via gavage up to 7 hrs; format: ADME, organism-based
How it was run: (§2)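 A separate cohort of human WNK1-overexpressing FVB mice was dosed 30 mg kg−1 p.o. Venous blood samples were taken over time to 7 h for plasma drug concentration. n = 3.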

[15] = Plasma concentration in human WNK1 transgenic FVB mouse at 30 mg/kg, po via gavage at 7 hrs post dose; format: ADME, organism-based; how it was run: as §2
Mus musculus [16] = assay: Anti-hypertensive activity in human WNK1 transgenic FVB mouse assessed as reduction in systolic blood pressure at 30 mg/kg, po via gavage measured every 10 minutes for 15 seconds; format: functional, organism-based
How it was run: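 Conscious FVB mice transgenic for human WNK1, fitted with implanted radiotelemetry devices, received single oral doses. Systolic blood pressure was expressed as peak and time-weighted average change against the 24 h pre-dose baseline. Heart rate was also monitored. n = 4 per group, mean ± SEM, two-way ANOVA with Bonferroni post-test versus vehicle. Plasma exposure was measured in a separate cohort (n = 3).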

[17] = biological target: Tyrosine-protein kinase BTK (Homo sapiens) (UniProt Q06187); assay: Inhibition of human full length BTK expressed in mammalian expression system at 10 uM by kinomescan assay
How it was run: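 Binding panel of 440 human kinases (KINOMEscan) at a 10 μM screening concentration. Percent inhibition per kinase, with >35% inhibition flagged as significant.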

[18] = biological target: Tyrosine-protein kinase Fer (Homo sapiens) (UniProt P16591); assay: Inhibition of human FER (542 to 822 residues) expressed in bacterial expression system at 10 uM by kinomescan assay
How it was run: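 KINOMEscan panel of 440 human kinases, with test compound screened at a single concentration of 10 μM. Read-out is percent inhibition. Hits above 35% inhibition are flagged.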

Mus musculus [19] = assay: Anti-hypertensive activity in po dosed human WNK1 transgenic FVB mouse assessed as reduction in blood pressure administered via gavage measured every 10 minutes for 15 seconds after 6 to 12 hrs; format: functional, organism-based; settings: tested as the 2H-labelled form
How it was run: (§3)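 Conscious FVB mice overexpressing human WNK1, with implanted radiotelemetry devices, received single oral doses of 10, 30 or 100 mg kg−1. Systolic blood pressure was read as peak and time-weighted average against the 24 h before treatment. n = 4 per group, mean ± SEM, two-way ANOVA with Bonferroni post-test versus vehicle.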

Mus musculus [20] = assay: Anti-hypertensive activity in human WNK1 transgenic FVB mouse assessed plasma concentration required for SBP reducing activity at 30 mg/kg, po via gavage measured after 7 hrs; format: functional, organism-based; settings: tested as the 2H-labelled form; how it was run: as §2
Rattus norvegicus [21] = assay: Anti-hypertensive activity in SHR rat assessed as induction of diuresis administered orally as single dose on day 2,3 and 4 measured for 7 hrs post dose; format: functional; settings: tested as the 2H-labelled form; how it was run: as §1
Rattus norvegicus [22] = assay: Anti-hypertensive activity in […] rat assessed as induction of natriuresis administered orally as single dose on day 2,3 and 4 measured for 7 hrs post dose; format: functional; settings: tested as the 2H-labelled form; how it was run: as §1
Rattus norvegicus [23] = assay: Anti-hypertensive activity in […] rat assessed as induction of kaliuresis administered orally as single dose on day 2,3 and 4 measured for 7 hrs post dose; format: functional; settings: tested as the 2H-labelled form; how it was run: as §1
Rattus norvegicus [24] = assay: Anti-hypertensive activity in […] rat assessed as reduction in blood pressure at 100 mg/kg, po measured for 7 hrs post dose; format: functional, organism-based; settings: tested as the 2H-labelled form
Rattus norvegicus [25] = assay: Anti-hypertensive activity in […] rat assessed as reduction in stroke volume at 100 mg/kg, po measured for 7 hrs post dose; format: functional, organism-based; settings: tested as the 2H-labelled form
Rattus norvegicus [26] = assay: Anti-hypertensive activity in […] rat assessed as reduction in total peripheral resistance at 100 mg/kg, po measured for 7 hrs post dose; format: functional, organism-based; settings: tested as the 2H-labelled form
Rattus norvegicus [27] = assay: Increase in heart rate in […] rat at 100 mg/kg, po measured for 7 hrs post dose; format: functional, organism-based; settings: tested as the 2H-labelled form
Mus musculus [28] = assay: Anti-hypertensive activity in po dosed human WNK1 transgenic FVB mouse assessed as reduction in blood pressure administered via gavage measured every 10 minutes for 15 seconds after 2 hrs; format: functional, organism-based; settings: tested as the 2H-labelled form; how it was run: as §3

T1 sequence (Q9H4A3 whole entry, the tested form may be a part): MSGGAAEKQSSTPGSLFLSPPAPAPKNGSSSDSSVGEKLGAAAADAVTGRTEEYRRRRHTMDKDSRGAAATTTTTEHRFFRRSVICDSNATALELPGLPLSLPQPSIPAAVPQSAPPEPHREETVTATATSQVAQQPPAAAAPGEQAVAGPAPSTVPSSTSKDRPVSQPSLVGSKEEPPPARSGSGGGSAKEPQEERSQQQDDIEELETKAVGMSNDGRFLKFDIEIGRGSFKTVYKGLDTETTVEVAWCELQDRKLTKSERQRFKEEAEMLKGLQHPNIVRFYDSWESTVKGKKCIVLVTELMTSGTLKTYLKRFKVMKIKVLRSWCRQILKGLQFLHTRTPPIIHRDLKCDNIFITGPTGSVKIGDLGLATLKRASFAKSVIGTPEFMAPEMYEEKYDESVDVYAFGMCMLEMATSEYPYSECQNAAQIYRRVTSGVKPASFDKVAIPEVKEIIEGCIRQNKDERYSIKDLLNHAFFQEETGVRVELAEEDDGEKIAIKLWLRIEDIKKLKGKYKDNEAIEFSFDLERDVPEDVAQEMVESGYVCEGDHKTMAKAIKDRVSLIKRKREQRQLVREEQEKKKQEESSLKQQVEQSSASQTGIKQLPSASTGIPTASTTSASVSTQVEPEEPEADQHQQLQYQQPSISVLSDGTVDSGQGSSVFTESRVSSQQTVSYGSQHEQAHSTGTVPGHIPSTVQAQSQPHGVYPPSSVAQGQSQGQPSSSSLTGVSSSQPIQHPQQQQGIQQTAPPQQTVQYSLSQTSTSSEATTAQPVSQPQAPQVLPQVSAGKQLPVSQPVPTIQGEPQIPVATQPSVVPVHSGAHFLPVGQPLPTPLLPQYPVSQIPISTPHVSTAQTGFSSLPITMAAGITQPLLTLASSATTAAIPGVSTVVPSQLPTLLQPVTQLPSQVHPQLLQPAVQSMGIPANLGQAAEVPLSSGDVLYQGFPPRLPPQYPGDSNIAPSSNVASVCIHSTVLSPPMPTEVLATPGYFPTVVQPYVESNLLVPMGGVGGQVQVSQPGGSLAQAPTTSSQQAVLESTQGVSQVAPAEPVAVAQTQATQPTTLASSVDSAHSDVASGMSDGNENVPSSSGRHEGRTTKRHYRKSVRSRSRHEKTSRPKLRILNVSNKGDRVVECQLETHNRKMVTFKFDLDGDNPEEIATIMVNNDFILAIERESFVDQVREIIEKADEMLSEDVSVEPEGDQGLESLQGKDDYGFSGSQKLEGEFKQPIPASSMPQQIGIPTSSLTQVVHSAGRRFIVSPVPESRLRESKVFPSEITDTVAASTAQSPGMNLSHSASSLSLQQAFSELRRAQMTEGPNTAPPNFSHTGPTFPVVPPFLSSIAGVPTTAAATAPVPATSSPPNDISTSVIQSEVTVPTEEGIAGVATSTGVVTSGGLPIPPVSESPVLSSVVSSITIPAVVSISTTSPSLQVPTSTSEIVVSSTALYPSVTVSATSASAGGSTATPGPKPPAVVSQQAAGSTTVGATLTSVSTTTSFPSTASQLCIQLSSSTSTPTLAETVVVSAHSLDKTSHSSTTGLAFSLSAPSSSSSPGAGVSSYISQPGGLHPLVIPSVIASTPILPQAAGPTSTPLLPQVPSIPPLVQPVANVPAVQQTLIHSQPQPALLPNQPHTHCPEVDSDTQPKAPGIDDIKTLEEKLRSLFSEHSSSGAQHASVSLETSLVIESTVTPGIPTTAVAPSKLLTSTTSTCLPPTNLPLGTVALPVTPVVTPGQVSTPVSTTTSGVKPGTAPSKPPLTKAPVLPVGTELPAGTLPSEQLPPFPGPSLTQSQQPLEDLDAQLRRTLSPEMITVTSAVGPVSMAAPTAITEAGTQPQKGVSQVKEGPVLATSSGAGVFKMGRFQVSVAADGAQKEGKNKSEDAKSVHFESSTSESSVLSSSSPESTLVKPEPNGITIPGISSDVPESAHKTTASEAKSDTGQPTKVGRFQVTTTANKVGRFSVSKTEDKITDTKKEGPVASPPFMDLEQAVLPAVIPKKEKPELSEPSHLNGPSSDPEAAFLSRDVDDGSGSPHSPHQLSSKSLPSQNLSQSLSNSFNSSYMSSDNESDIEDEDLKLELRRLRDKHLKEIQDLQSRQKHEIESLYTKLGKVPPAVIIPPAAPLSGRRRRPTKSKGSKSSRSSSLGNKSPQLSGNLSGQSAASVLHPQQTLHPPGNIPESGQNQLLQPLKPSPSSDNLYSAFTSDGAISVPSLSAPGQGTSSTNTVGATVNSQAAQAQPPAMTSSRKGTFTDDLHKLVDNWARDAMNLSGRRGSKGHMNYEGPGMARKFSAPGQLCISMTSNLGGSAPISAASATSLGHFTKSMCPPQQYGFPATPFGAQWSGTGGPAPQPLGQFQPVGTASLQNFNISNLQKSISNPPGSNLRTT
Sequence of Tyrosine-protein kinase Fer (Homo sapiens) (P16591 whole entry, looked up, the tested form may be a part): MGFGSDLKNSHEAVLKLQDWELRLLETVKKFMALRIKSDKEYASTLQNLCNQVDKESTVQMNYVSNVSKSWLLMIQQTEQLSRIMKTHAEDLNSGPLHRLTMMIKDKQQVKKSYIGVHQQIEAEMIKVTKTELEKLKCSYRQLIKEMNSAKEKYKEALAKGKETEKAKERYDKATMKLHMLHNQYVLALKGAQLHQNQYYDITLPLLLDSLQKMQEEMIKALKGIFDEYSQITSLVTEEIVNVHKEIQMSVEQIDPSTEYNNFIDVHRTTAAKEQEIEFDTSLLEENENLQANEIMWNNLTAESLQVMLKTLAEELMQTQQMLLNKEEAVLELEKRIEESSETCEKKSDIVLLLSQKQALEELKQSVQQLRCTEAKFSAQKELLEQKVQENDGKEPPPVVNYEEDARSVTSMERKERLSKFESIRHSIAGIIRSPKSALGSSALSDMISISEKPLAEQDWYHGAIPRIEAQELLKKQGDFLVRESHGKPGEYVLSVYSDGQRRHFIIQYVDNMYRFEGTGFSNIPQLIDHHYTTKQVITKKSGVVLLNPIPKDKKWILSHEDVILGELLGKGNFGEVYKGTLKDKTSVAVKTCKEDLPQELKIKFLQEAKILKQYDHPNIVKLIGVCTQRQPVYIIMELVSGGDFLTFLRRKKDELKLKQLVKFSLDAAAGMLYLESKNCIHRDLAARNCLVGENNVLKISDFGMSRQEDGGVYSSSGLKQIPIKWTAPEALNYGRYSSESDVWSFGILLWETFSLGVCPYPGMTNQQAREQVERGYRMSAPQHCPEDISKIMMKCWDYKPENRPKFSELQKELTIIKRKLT
Sequence of Tyrosine-protein kinase BTK (Homo sapiens) (Q06187 whole entry): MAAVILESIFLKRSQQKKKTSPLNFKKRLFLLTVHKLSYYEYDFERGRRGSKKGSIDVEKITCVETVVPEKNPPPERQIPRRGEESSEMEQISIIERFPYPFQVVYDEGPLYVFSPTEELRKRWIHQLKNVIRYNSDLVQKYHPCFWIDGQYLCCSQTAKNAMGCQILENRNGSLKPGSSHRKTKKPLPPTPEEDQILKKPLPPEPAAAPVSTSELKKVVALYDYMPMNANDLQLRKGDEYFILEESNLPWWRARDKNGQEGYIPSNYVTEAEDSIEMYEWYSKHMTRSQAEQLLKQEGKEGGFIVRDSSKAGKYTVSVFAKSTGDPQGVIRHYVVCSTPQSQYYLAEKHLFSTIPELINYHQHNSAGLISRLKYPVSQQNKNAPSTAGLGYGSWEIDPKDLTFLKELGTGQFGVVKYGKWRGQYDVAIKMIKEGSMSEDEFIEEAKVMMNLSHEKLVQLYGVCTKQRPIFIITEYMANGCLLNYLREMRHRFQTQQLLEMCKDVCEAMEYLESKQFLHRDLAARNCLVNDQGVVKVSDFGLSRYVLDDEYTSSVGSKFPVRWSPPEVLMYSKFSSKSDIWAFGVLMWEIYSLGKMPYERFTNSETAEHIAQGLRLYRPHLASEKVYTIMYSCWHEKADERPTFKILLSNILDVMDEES

Structure (SMILES): COc1cccc(-c2cc(C(=O)N(C)[C@@H]3CCN(Cc4ccc(Cl)cc4)C3)c3ccccc3n2)c1
- IC50 [2]: 750 nM

Structure (SMILES): CNc1nc(-c2ccc3c(c2)CCN3C(=O)c2ccccc2OCc2ccc(Cl)cc2)cs1
- clearance [4]: 108 mL/min/kg
- AUC at 7 h [5]: 0.014 µM·h
- Cmax [6]: 2 nM
- bioavailability [7]: 1.4%
- IC50 [2]: 420 nM

Structure (SMILES): CNc1nc(-c2cc(C(=O)N3CCN(Cc4ccc(Cl)cc4)CC3)ccn2)cs1
- IC50 [2]: 106 nM

Structure (SMILES): N=C(N)NC(=O)c1nc(Cl)c(N)nc1N
- Activity (Rattus norvegicus [8]): Active
- Activity (Rattus norvegicus [9]): Active

Structure (SMILES): [2H]C([2H])([2H])Nc1nc(-c2cc(C(=O)N3CCN(Cc4ccc(Cl)cc4)CC3)c(Cl)cn2)cs1
- IC50 [10]: 589 nM
- solubility thermodynamic [11]: 19 µM (≈ 8.84 µg/mL)
- half-life [12]: 15 min
- clearance [4]: 24 mL/min/kg
- AUC at 7 h [5]: 0.811 µM·h
- Cmax [6]: 308 nM
- bioavailability [7]: 45%
- Ratio [13]: 3
- concentration at 7 h [14]: 1000 nM
- concentration at 7 h [15]: 1000 nM
- IC50 [2]: 6 nM

Structure (SMILES): CNc1nc(-c2cc(C(=O)N3CCN(Cc4ccc(Cl)cc4)CC3)c(Cl)cn2)cs1
- IC50 [10]: 352 nM
- solubility thermodynamic [11]: 55 µM (≈ 25.4 µg/mL)
- half-life [12]: 13 min
- clearance [4]: 36 mL/min/kg
- AUC at 7 h [5]: 0.279 µM·h
- Cmax [6]: 113 nM
- bioavailability [7]: 21%
- inhibition [17]: Active
- inhibition [18]: Active
- Activity (Mus musculus [19]): Dose-dependent effect
- Cp (Mus musculus [20]): > 2 µM
- Activity (Rattus norvegicus [21]): Dose-dependent effect
- Activity (Rattus norvegicus [22]): Dose-dependent effect
- Activity (Rattus norvegicus [23]): Dose-dependent effect
- Activity (Rattus norvegicus [24]): Active
- Activity (Rattus norvegicus [25]): Active
- Activity (Rattus norvegicus [26]): Active
- Activity (Rattus norvegicus [27]): Active
- Activity (Mus musculus [28]): Dose-dependent effect
- IC50 [2]: 4 nM

Structure (SMILES): COc1cccc(-c2cc(C(=O)N3CCN(Cc4ccc(Cl)cc4)CC3)ccn2)c1
- IC50 [2]: 971 nM

More lines, main results first:

- Ki [1]: 32.4 nM
- IC50 [2]: 162 nM
Structure (SMILES): COc1cccc(-c2cccc(-n3cc(CNCC4CCCCC4)c4ccccc43)c2)c1

- IC50 [3]: 39 nM
Structure (SMILES): COc1cccc(-c2cc(-n3cc(CNCC4CCCCC4)c4cc(F)ccc43)ccn2)c1

- IC50 [2]: 623 nM
Structure (SMILES): COc1cccc(-c2cc(C(=O)N3CCN(Cc4ccccc4)CC3)c3ccccc3n2)c1

- IC50 [2]: 60 nM
Structure (SMILES): COc1cccc(-c2cc(-n3cc(CNCC4CCCCC4)c4ccccc43)ccn2)c1

- IC50 [10]: 1390 nM
- solubility thermodynamic [11]: 550 µM (≈ 220 µg/mL)
- half-life [12]: 15 min
- IC50 [2]: 95 nM
Structure (SMILES): COc1cccc(-c2cc(-n3cc(CNCC(C)C)c4ccccc43)c(C)cn2)c1
- Activity (Mus musculus [16]): Active

- IC50 [2]: 2140 nM
Structure (SMILES): c1ccc(-c2cccc(-n3cc(CNCC4CCCCC4)c4ccccc43)c2)cc1
